Assay results: ChEMBL document CHEMBL1629507, “Small molecule inhibitors of hantavirus infection” (Bioorg Med Chem Lett, 2010)
Where a SMILES comes first, the peptide text is derived from it. [ ]: non-standard residue; d: D form. The star is where a group is joined. Phe(4-F) = N[CH](Cc1ccc(F)cc1)C(=O)O; Tos = Cc1ccc(S(=O)(=O)*)cc1

Target: Integrin alpha-V/beta-3 (Homo sapiens) (UniProt P05106+P06756)
Experiment: Inhibition of human alphaVbeta3 receptor expressed in african green monkey Vero E6 cells assessed as inhibition of SNV infection in cells at 1 uM by immunofluorescent assay
Format: cell-based
In short: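 Vero E6 cells (10^4/well, duplicate wells) were grown 24 h at 37 °C in MEM with 2.5% FBS. They were pretreated 1 h at 37 °C with small molecules (1 µM) or cyclic peptides (2 mM, in PBS pH 7.4). SNV strain SN77734 (500–1,000 FFU/ml) was then added for 1 h, then washed out. After 24–36 h, cells were fixed and stained with anti-SNV N plus FITC antibody, and foci counted. % inhibition is relative to untreated cells, normalized to ReoPro 80 µg/ml set as 80%; at least 4 replicates.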

Structure (SMILES)	inhibition [%]
Cc1ccc(C)c(NC(=O)C(Cc2ccccc2)NS(=O)(=O)c2cccc3cccnc23)c1 (centres undefined)	0
O=C(CSc1nc2nccnc2c(=O)n1Cc1ccc2c(c1)OCO2)NCCc1ccccc1	8
CCOc1ccccc1CNC(=O)C1CCCN(c2ncnc3onc(-c4ccc(F)cc4)c23)C1 (centres undefined)	18
Cc1cc(C)cc(-n2c(=O)c3sccc3n(CC(=O)N3CCN(c4ccccc4)CC3)c2=O)c1	2.2
O=S(=O)(c1cccc2cccnc12)N1CCN(Cc2ccc3c(c2)OCO3)CC1	0
O=C(NCc1ccccc1Cl)C(Cc1ccccc1)NS(=O)(=O)c1cccc2cccnc12 (centres undefined)	21.4
O=C(NCc1ccc(Cl)cc1)C1CCCN(c2ncnc3onc(-c4ccc(F)cc4)c23)C1 (centres undefined)	23.6
COc1ccccc1CNC(=O)C1CCCN(c2ncnc3onc(-c4ccc(F)cc4)c23)C1 (centres undefined)	16
CCc1ccc(CNC(=O)C2CCCN(c3ncnc4onc(-c5ccc(F)cc5)c34)C2)cc1 (centres undefined)	7
Cc1cccc(C)c1NC(=S)N/N=C\c1cn(C)c2ccc(S(=O)(=O)N3CCOCC3)cc12	0
COc1ccc(S(=O)(=O)NC(CC(=O)NCc2ccc3c(c2)OCO3)c2ccco2)cc1 (centres undefined)	0
COc1ccc(OC)c(CNC(=O)C2CCCN(c3ncnc4onc(-c5ccc(F)cc5)c34)C2)c1 (centres undefined)	28
O=C(NCCc1ccc(Cl)cc1)C1CCCN(c2ncnc3onc(-c4ccc(F)cc4)c23)C1 (centres undefined)	14.5
O=C(CSc1nc2nccnc2c(=O)n1Cc1cccs1)NCCc1ccccc1	6
Cc1ccc(Cl)cc1NC(=O)C(Cc1ccccc1)NS(=O)(=O)c1cccc2nsnc12 (centres undefined)	3.2
COc1cccc(CNC(=O)C(Cc2ccccc2)NS(=O)(=O)c2cccc3cccnc23)c1 (centres undefined)	0.8
O=C(CCn1c(=O)c2ccccc2n(Cc2cc(=O)n3ccccc3n2)c1=O)NCc1ccco1	15
NS(=O)(=O)c1ccc(CCNC(=O)C(Cc2ccccc2)NS(=O)(=O)c2cccc3nsnc23)cc1 (centres undefined)	9.6
CCOC(=O)N1CCC(NC(=O)C(Cc2ccccc2)NS(=O)(=O)c2cccc3nsnc23)CC1 (centres undefined)	0
Cc1ccc(S(=O)(=O)NC(Cc2ccc(F)cc2)C(=O)NC(CCCNC(=N)N)C(=O)O)cc1 (centres undefined) (Tos-[Phe(4-F)]-Arg-OH; configuration not given here)	0
Cc1cccc(CN2C(=O)c3ccccc3Sc3ccc(C(=O)NCc4cccs4)cc32)c1	8.3
COc1ccc(CCNC(=O)C(Cc2ccccc2)NS(=O)(=O)c2cccc3nsnc23)cc1OC (centres undefined)	0
NS(=O)(=O)c1ccc(CCNC(=O)C(NS(=O)(=O)c2cccc3nsnc23)c2ccccc2)cc1 (centres undefined)	6

Structure (SMILES)	inhibition [%]
CCOC(=O)N1CCN(C(=O)C(Cc2ccccc2)NS(=O)(=O)c2ccc3nsnc3c2)CC1 (centres undefined)	4
O=S(=O)(c1cccc(SCc2ccccc2)c1)c1cccc(SCc2ccccc2)c1	44.2
O=C(N/N=C1\C(=O)N(CN(Cc2ccccc2)Cc2ccccc2)c2ccccc21)c1cccs1	3.8
CCOC(=O)c1sc2nc(SCC(=O)NCc3ccccc3)n(Cc3ccco3)c(=O)c2c1C	25.9
O=C(CCNS(=O)(=O)c1cccc2nsnc12)N(CCc1ccccc1)Cc1ccccc1	0
O=C(C(Cc1ccccc1)NS(=O)(=O)c1cccc2cccnc12)N1CCC2(CC1)OCCO2 (centres undefined)	9
COc1ccc([N+](=O)[O-])cc1NC(=O)C(Cc1ccccc1)NS(=O)(=O)c1cccc2nsnc12 (centres undefined)	8
O=C(NCc1ccc2c(c1)OCO2)C(Cc1ccccc1)NS(=O)(=O)c1cccc2nsnc12 (centres undefined)	0
Cc1nnc(SCC(=O)NCCc2cccs2)c2nn(-c3ccccc3)c(C)c12	17
O=C(NC(Cc1c[nH]c2ccccc12)C(=O)OCC(=O)c1ccc(Cl)cc1)Oc1ccccc1 (centres undefined)	29
COc1ccc(N2CCN(C(=O)Cc3csc4nc(-c5ccc(F)cc5)cn34)CC2)cc1	0
O=C(NCCc1ccccc1)C(Cc1ccccc1)NS(=O)(=O)c1ccc(Br)cc1 (centres undefined)	6.4
CC1CCN(CCNC(=O)C(Cc2ccccc2)NS(=O)(=O)c2cccc3cccnc23)CC1 (centres undefined)	7
Cc1cccc(OCC(=O)N/N=C/c2ccc(OC(=O)/C=C/c3ccco3)cc2)c1	8
COc1ccccc1CNC(=O)C(Cc1ccccc1)NS(=O)(=O)c1cccc2nsnc12 (centres undefined)	4.8
O=C(Cn1c(=O)n(Cc2ccc3c(c2)OCO3)c(=O)c2ccccc21)NCCc1ccccc1	25.9
O=C(NCc1cccnc1)C(Cc1ccccc1)NS(=O)(=O)c1cccc2nsnc12 (centres undefined)	35
COc1ccc(CNC(=O)c2ccc3c(c2)N(Cc2ccccc2)C(=O)c2ccccc2S3)cc1	22
CCC(Sc1nc2ccsc2c(=O)n1Cc1ccc2c(c1)OCO2)C(=O)NCc1ccco1 (centres undefined)	41
Cc1ccc(CNC(=O)C(Cc2ccccc2)NS(=O)(=O)c2cccc3cccnc23)cc1 (centres undefined)	0
O=C(NCc1ccccc1)C(Cc1ccccc1)NS(=O)(=O)c1cccc2nsnc12 (centres undefined)	3.2
CN1CCN(c2ccccc2NC(=O)C(Cc2ccccc2)NS(=O)(=O)c2cccc3nsnc23)CC1 (centres undefined)	9.6
COc1ccccc1NC(=O)C(Cc1ccccc1)NS(=O)(=O)c1cccc2cccnc12 (centres undefined)	19.3

Structure (SMILES)	inhibition [%]
O=C(c1ccco1)N1CCN(C(=O)C(Cc2ccccc2)NS(=O)(=O)c2ccc3nsnc3c2)CC1 (centres undefined)	22
COc1ccc(CNC(=O)C2CCCN(c3ncnc4onc(C)c34)C2)cc1 (centres undefined)	4.6
COc1ccc(OC)c(NC(=O)C(Cc2ccccc2)NS(=O)(=O)c2cccc3nsnc23)c1 (centres undefined)	6.4
COc1ccc(CCNC(=O)C(Cc2ccccc2)NS(=O)(=O)c2ccc(Br)cc2)cc1OC (centres undefined)	14
O=C(C(Cc1ccccc1)NS(=O)(=O)c1ccc2nsnc2c1)N1CCn2c1nc1ccccc12 (centres undefined)	0
CCCCN(CC)CCCNC(=O)C1CCCN(c2ncnc3onc(C)c23)C1 (centres undefined)	3.1
Cc1cccc(CN2C(=O)c3ccccc3Sc3ccc(C(=O)NCc4ccco4)cc32)c1	26
Cc1ccc(S(=O)(=O)N2CCN(C(=O)CSc3nnc(C)c(=O)[nH]3)C2c2ccccc2)cc1 (centres undefined)	4
COc1cccc(C(CC(=O)NCCCN2CCOCC2)NS(=O)(=O)c2ccc(C)cc2)c1OC (centres undefined)	0
N#Cc1ccccc1OCC(=O)N/N=C/c1cc(Br)ccc1OC(=O)c1ccccc1	15
O=C(NCC1COc2ccccc2O1)C(Cc1ccccc1)NS(=O)(=O)c1ccc2nsnc2c1 (centres undefined)	20
COc1ccc(NC(=O)C(Cc2ccccc2)NS(=O)(=O)c2cccc3cccnc23)c(OC)c1 (centres undefined)	22.5
O=C(O)CCCCCNC(=O)/C(=C/c1ccccc1)NC(=O)c1ccco1	0
O=C(NCCC1=CCCCC1)C(Cc1ccccc1)NS(=O)(=O)c1cccc2cccnc12 (centres undefined)	19.3
O=C(NCCC1=CCCCC1)C(Cc1ccccc1)NS(=O)(=O)c1cccc2nsnc12 (centres undefined)	0
O=C(NCCc1ccccc1)C(Cc1ccccc1)NS(=O)(=O)c1cccc2nsnc12 (centres undefined)	0
O=C(CC(NS(=O)(=O)c1ccc(Cl)cc1)c1ccco1)NCc1cccnc1 (centres undefined)	9.6
Cc1ccc(S(=O)(=O)NC(Cc2ccccc2)C(=O)NC(CCCNC(=N)N)C(=O)O)cc1 (stereo not drawn) (Tos-Phe-Arg-OH; configuration not given here)	0
O=C(NC1CCCCCC1)C(Cc1ccccc1)NS(=O)(=O)c1cccc2nsnc12 (centres undefined)	0
O=C(C(Cc1ccccc1)NS(=O)(=O)c1ccc2nsnc2c1)N1CCC2(CC1)OCCO2 (centres undefined)	6
CC(NC(=O)C(Cc1ccccc1)NS(=O)(=O)c1cccc2nsnc12)c1ccccc1 (centres undefined)	2
O=C(CSc1nc2ccsc2c(=O)n1-c1ccc(Cl)cc1)NCCc1ccc(Cl)cc1	11.4
O=C(NC1CCCc2ccccc21)C(Cc1ccccc1)NS(=O)(=O)c1cccc2nsnc12 (centres undefined)	0

Structure (SMILES)	inhibition [%]
Cc1cc(NC(=O)C(Cc2ccccc2)NS(=O)(=O)c2cccc3cccnc23)no1 (centres undefined)	9.6
O=C(Nc1ccccc1Cl)C(Cc1ccccc1)NS(=O)(=O)c1cccc2nsnc12 (centres undefined)	10
COc1ccc(/C=C(\NC(=O)c2ccccc2)C(=O)NCCCCCC(=O)O)cc1	8
COc1ccc(/C=N/NC(=O)c2sc3ccccc3c2Cl)cc1CSc1ccccn1	0
CCOC(=O)C(NC(=O)/C(=C/c1ccc(Cl)cc1)NC(=O)c1ccco1)C(C)C (centres undefined)	0
COc1ccc(Cc2cccc(CNC(=O)C3CCCN(c4ncnc5onc(-c6ccc(F)cc6)c45)C3)c2)cc1 (centres undefined)	39
COc1ccc(OC)c(CNC(=O)C2CCCN(c3ncnc4onc(C)c34)C2)c1 (centres undefined)	0
O=C(NCc1ccccc1Cl)C(Cc1ccccc1)NS(=O)(=O)c1cccc2nsnc12 (centres undefined)	0
O=C(Cn1c(=O)n(Cc2ccco2)c(=O)c2sc3ccccc3c21)NCc1ccc(Cl)cc1	0
O=C(NCc1ccc(Cl)cc1)C(Cc1ccccc1)NS(=O)(=O)c1cccc2cccnc12 (centres undefined)	9.1
Nc1c([S+]([O-])Cc2ccc(Cl)cc2)sc2nc(-c3cccs3)cc(-c3ccccc3)c12 (centres undefined)	1
O=C(N/N=C/c1ccc(Br)s1)c1cc(-c2ccccc2)nc2ccccc12	5
CCCN(CCC)CCNC(=O)C(Cc1ccccc1)NS(=O)(=O)c1cccc2nsnc12 (centres undefined)	34
Cc1cccc(NC(=O)C(Cc2ccccc2)NS(=O)(=O)c2cccc3nsnc23)n1 (centres undefined)	17.7
COc1ccc(CCNC(=O)CN(CCc2ccccc2)S(=O)(=O)c2ccccc2)cc1OC	15.2
O=C(Nc1ccccc1)C(Cc1ccccc1)NS(=O)(=O)c1cccc2cccnc12 (centres undefined)	0
CCN(CCNC(=O)C(Cc1ccccc1)NS(=O)(=O)c1cccc2nsnc12)c1ccccc1 (centres undefined)	8
CC1(C)CC(=O)c2cc(C(=O)NCCCN3CCOCC3)c(=O)n(-c3ccc(Cl)cc3)c2C1	18
CN1CCN(C(=O)C(Cc2ccccc2)NS(=O)(=O)c2cccc3cccnc23)CC1 (centres undefined)	0
O=C(CSc1nc2ccccc2n1S(=O)(=O)c1ccc(Cl)cc1)NCCc1ccccc1	13.6
